Results on 65 molecules are retold here after PubChem BioAssay AID1800 (The Scripps Research Institute Molecular Screening Center, 2009).

In all, about 290,000 compounds went through this assay and about 1,600 (0.55%) were called active.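 Rule for the calls: active = inhibition above the mean of all tested compounds plus 3 SD, set per campaign (cut at about 35% in these data); inactive = the rest.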 The entries come from a sample that favours actives as a whole.

In the experiment the test system is Hepatitis C virus NS3 helicase. Put plainly: inhibitors of HCV NS3 helicase, primary screen, biochemical, Cy5 molecular beacon fluorescence (AID 1800).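 Note: 0% = DMSO wells and 100% = thioflavine S control wells.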 Particulars: NS3 helicase DNA unwinding, at 10.9 µM, hits give high values. Put shortly:
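test system = hepatitis C virus NS3 helicase domain fragment enzyme | reagent = annealed dual-labelled DNA beacon duplex, ATP-started | times = 1 h at 25 °C | detection = Cy5 fluorescence, 0 and 60 min reads | read-out basis = percent inhibition from t60/t0 fluorescence ratio | control set = DMSO and thioflavine S | replication = one well per compound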
On to `COc1ccc(NC(=O)CCC(=O)Nc2cc(OC)c(NC(=O)c3ccco3)cc2OC)c(OC)c1`, for which the inhibition is 7.66% (inactive).

As to `COc1ccc(C)cc1NC(=O)NCCCCc1ccccc1`, the inhibition was 2.02% (inactive).

On to `Nc1c(C(=O)c2cccs2)sc2nsc(SCCN3CCCCC3)c12`, for which the inhibition is -21.1% (inactive).

As to `COc1cc(NS(=O)(=O)c2ccc(NC(=S)NC(=O)c3ccccc3)cc2)nc(OC)n1`, the inhibition is 11% (inactive).

`COc1cc(-c2nn3c(-c4cccc(C)c4)nnc3s2)cc(OC)c1OC`: the inhibition is 12.9% (inactive).

As for `Cc1ccc(C(=O)CSc2ccccc2C(=O)O)cc1`, the inhibition is 2.55% (inactive).

Consider `O=C(CSC(=S)N1CCCCC1)c1c(F)cccc1F`, for which the inhibition was 4.19% (inactive).

As to `O=c1nc2s/c(=C\c3ccco3)c(=O)n2nc1Cc1ccccc1`, the inhibition is 45.8% (active).

As for `CCOc1ccc(S(=O)(=O)N2CCC(C(=O)NCc3ccccn3)CC2)cc1Cl`, the inhibition is 4.14% (inactive).

On to `Cc1cccc(CCNS(=O)(=O)c2ccc3c(c2)NC(=O)CO3)c1`, for which the inhibition is -2.06% (inactive).

As for `Cc1cccc(-n2ncc(Cl)c(Cl)c2=O)c1`, the inhibition was 10.4% (inactive).

As to `O=C(CNc1cccc(S(=O)(=O)N2CCCCC2)c1)Nc1ccccc1F`, the inhibition was -2.03% (inactive).

As for `CC1Sc2ccc(S(=O)(=O)CCC(=O)NCc3ccccc3Cl)cc2NC1=O` (stereo not given), the inhibition was 8.3% (inactive).

With `COc1cccc(CNC(=O)c2nnn(CC(=O)Nc3cc(Cl)ccc3C)c2N)c1`, the inhibition is 38.7% (active).

In the case of `Cc1cccc(N(C)C(=O)c2cc(S(=O)(=O)N3CCCCC3)c[nH]2)c1`, the inhibition was -16.4% (inactive).

Turning to `COC(OC)c1ccnc(SCc2ccccc2Cl)n1`, the inhibition is -11.3% (inactive).

`CC(=O)c1cccc(NC(=S)N2CCN(S(C)(=O)=O)CC2)c1`: the inhibition is -3.09% (inactive).

For `CN(C)[C@@H]1C(=O)C(C(N)=O)=C(O)[C@@]2(O)C(=O)C3=C(O)c4c(O)ccc(Cl)c4[C@@H](O)[C@H]3C[C@@H]12`, the inhibition was 39.9% (active).

With `Fc1cccc(Cl)c1CSc1ccc(-c2ccco2)nn1`, the inhibition is 5.94% (inactive).

As to `COc1ccc(-c2nn(-c3ccccc3)cc2/C=C2/SC(=S)N(CCCC(=O)O)C2=O)c(C)c1`, the inhibition was -32.5% (inactive).

On to `Nc1ccc2nc3c(=O)[nH]c(=S)[nH]c3nc2c1`, for which the inhibition is 80.4% (active).

As for `CCSc1nsc(NC(=O)Nc2ccccc2OC)n1`, the inhibition is -3.36% (inactive).

`CCOc1cc(-c2noc(CCCC(=O)NC3CCCCC3)n2)ccc1OC`: the inhibition was -0.34% (inactive).

Take `CC(C)(COC(=O)Nc1ccccc1)COC(=O)Nc1ccccc1`: the inhibition was -7.99% (inactive).

Regarding `CCc1cccc(C)c1N1C(=O)CN(Cc2ccccc2)C1=S`, the inhibition is -10.7% (inactive).

With `COc1ccc(Cl)cc1NC(=O)CN(C)C(=O)CCCc1c[nH]c2ccccc12`, the inhibition was -11.3% (inactive).

With `NC(=O)C1CCN(CC(O)CSc2ccc(F)cc2)CC1` (stereo not given), the inhibition is 3.59% (inactive).

Regarding `COc1cccc(CNC(=O)c2cccnc2Sc2ccc(Cl)cc2)c1`, the inhibition was -6.66% (inactive).

Consider `CCc1cc2c(=O)n(-c3ccccc3)c(SCC(=O)O)nc2s1`, for which the inhibition is 5.68% (inactive).

For the molecule `O=C(O)c1cc(S(=O)(=O)NC2CCCc3ccccc32)ccc1O` (stereo not given), the inhibition was 7.44% (inactive).

In the case of `O=C1/C(=C\c2ccsc2)NC(=S)N1c1ccccc1`, the inhibition is 11% (inactive).

Take `O=C(N/N=C/c1ccco1)c1ccc(NC(=O)C2CC2)cc1`: the inhibition is 2.86% (inactive).

On to `CCOc1ccc(N(C)S(=O)(=O)c2cnc[nH]2)cc1`, for which the inhibition is 4.43% (inactive).

In the case of `CCOC(=O)/C=c1\s/c(=C\c2ccc(C#N)cc2)c(=O)n1CC(=O)Nc1cccc(C)c1C`, the inhibition is 12.5% (inactive).

Take `O=C(CSc1nnc(Nc2ccccc2)s1)Nc1cccnc1Cl`: the inhibition was 4.07% (inactive).

For `COc1ccc(OC)c(-n2nnnc2SCC(=O)Nc2cc(C)ccc2OC)c1`, the inhibition is -1.59% (inactive).

In the case of `CCOc1ccc(C2C3=C(CCCC3=O)N(CC(=O)O)C3=C2C(=O)CCC3)cc1`, the inhibition is 59.8% (active).

Turning to `Cc1ccc(-c2nn(-c3ccccc3)cc2/C=C2\SC(=S)N(CCCCCC(=O)O)C2=O)o1`, the inhibition is 45.9% (active).

Consider `CC(=O)C1=C(O)C(=O)N(c2ccc(Br)cc2)C1c1ccc([N+](=O)[O-])cc1` (stereo not given), for which the inhibition was 36% (active).

For the molecule `Cc1cccc(NC(=O)c2sc3nc(N4CCOCC4)c4c(c3c2N)CCCC4)c1`, the inhibition was 18.7% (inactive).

Consider `CCOc1ccccc1/C=c1\sc2nc(-c3ccco3)nn2c1=O`, for which the inhibition is 27.9% (inactive).

With `Clc1ccccc1CSc1nnc(-c2ccco2)c(-c2ccco2)n1`, the inhibition is 53.8% (active).

As for `O=C(N/N=C/c1cc(Cl)cc([N+](=O)[O-])c1O)C(O)(c1ccccc1)c1ccccc1`, the inhibition is 24.1% (inactive).

Consider `CCOC(=O)c1c(-c2ccccc2)oc2cc(Br)c(O)cc12`, for which the inhibition was -8.03% (inactive).

Take `COc1ccc(C(=O)NC2CCN(C(=S)NCCc3ccccc3)CC2)cc1`: the inhibition is 0.36% (inactive).

On to `O=C(c1cnc(Cl)c(Cl)c1)N1CCN(S(=O)(=O)c2ccc(F)cc2)CC1`, for which the inhibition is 5.16% (inactive).

`Cc1ccc(SC(CC(=O)c2ccc(C(C)(C)C)cc2)C(=O)O)cc1` (stereo not given): the inhibition was 44.4% (active).

For the molecule `CC(=O)Oc1cccc(N2C(=O)CC(Nc3ccc(N4CCOCC4)cc3)C2=O)c1` (stereo not given), the inhibition was 48.2% (active).

In the case of `COCCNC(=O)C(c1ccc(C)cc1)N(C(=O)CCC(=O)Nc1ccccn1)c1cccc(C)c1` (stereo not given), the inhibition is -11.8% (inactive).

For `O=C(O)C(c1ccccc1)N1C(=O)/C(=C\c2ccc(-c3cccc(Cl)c3)o2)SC1=S` (stereo not given), the inhibition was 8.54% (inactive).

Turning to `COc1ccc(-n2ncc3c(SCC(=O)NNC(C)=O)ncnc32)cc1`, the inhibition was 5.53% (inactive).

`O=C(Nc1nnc(-c2ccc(F)cc2)s1)c1c(F)cccc1Cl`: the inhibition is -8.63% (inactive).

With `COC(=O)C1=C(O)/C(=C/c2ccc(OCC(=O)Nc3ccccc3)cc2)N=C1C`, the inhibition was -4.57% (inactive).

`COC(=O)C1=C(C)N(C(C)c2ccccc2)C(=O)/C1=C\c1ccco1` (stereo not given): the inhibition was 20.9% (inactive).

As for `CN(c1ccccc1)S(=O)(=O)c1ccc(C(=O)NCCc2ccccc2)cc1`, the inhibition was -7.81% (inactive).

For `Cc1ccc(/C=C/C(=O)Nc2cc(S(=O)(=O)N3CCCCCC3)ccc2OCC(F)(F)F)o1`, the inhibition was 21.8% (inactive).

As to `Cc1cccc(NC(=O)NC(=S)NC(=O)c2ccccc2)c1`, the inhibition is 7.16% (inactive).

Take `COc1ccc(CN(C)C(C)C(=O)NC2CCCc3ccccc32)cc1` (stereo not given): the inhibition is -16.3% (inactive).

On to `Cc1ccc(S(=O)(=O)NCCC(c2ccccc2)c2ccccc2)cc1C(=O)O`, for which the inhibition is 38.8% (active).

With `Cc1ccc(C)c(-n2c(SCC(=O)O)nc3sc4c(c3c2=O)CCCC4)c1`, the inhibition was 37.1% (active).

Turning to `Cc1ccc(NC(=O)[C@H](Cc2ccccc2)NC(=O)C2CCNCC2)cc1`, the inhibition was -12.4% (inactive).

Consider `COc1ccc(N(C(=O)c2snc(C(N)=O)c2N)C(C(=O)NC2CCCC2)c2ccc(C)o2)c(OC)c1` (stereo not given), for which the inhibition was -6.52% (inactive).

As for `CCC(NC(=O)C1CCCC1)c1ccc(C)cc1` (stereo not given), the inhibition was 1.79% (inactive).

Consider `Cc1nc2ccccc2c(=O)n1NC(=O)c1ccc(Cl)c([N+](=O)[O-])c1`, for which the inhibition was -12.7% (inactive).

Take `CCOc1ccc(N(C(=O)c2snc(C(N)=O)c2N)C(C(=O)NCC2CCCO2)c2c[nH]c3ccccc23)cc1` (stereo not given): the inhibition was -29.3% (inactive).
